Assay results as given in ChEMBL document CHEMBL4304748, “Design, Synthesis, and Biological Evaluation of a New Series of Carvedilol Derivatives That Protect Sensory Hair Cells from Aminoglycoside-Induced Damage by Blocking the Mechanoelectrical Transducer Channel” (J Med Chem, 2019).
The source made the active and inactive calls. The calls are words filed in the database; no cut-off is given here.

Legend:
Mus musculus [1] = organism: Mus musculus; assay: (§1) Otoprotective activity against gentamicin-induced outer hair cell death in CD-1 mouse cochlea at 20 uM after 48 hrs by TRITC-phalloidin staining-based microscopic analysis relative to control; assay type: functional
In short: (§2)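 Mouse cochlear cultures coincubated for 48 h with 5 μM gentamicin plus compound (5, 10 or 20 μM). OHCs counted in a 300 μm long segment of the mid-basal cochlea. Counts compared with 0.5% DMSO control and with gentamicin + 0.5% DMSO cultures.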

[2] = Cytotoxicity against CD-1 mouse cochlea assessed as induction of cell damage at 20 uM in presence of gentamicin after 48 hrs by confocal microscopic analysis; assay type: toxicity, tissue-based
In short: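 Mouse cochlear cultures exposed 48 h to 5 μM gentamicin plus 20 μM compound, with 0.5% DMSO and gentamicin-only controls. Hair cells and bundle morphology imaged, including confocal imaging of IHC stereociliary bundles. OHC survival counted in a 300 μm segment of the mid-basal region.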

[3] = (§3) Otoprotective activity against gentamicin-induced outer hair cell death in CD-1 mouse cochlea at 10 uM after 48 hrs by TRITC-phalloidin staining-based microscopic analysis relative to control; assay type: functional; in short: as §2
[4] = Cytotoxicity in CD-1 mouse cochlea assessed as induction of cell damage in inner hair cell at 20 uM in presence of gentamicin after 48 hrs by confocal microscopic analysis; assay type: toxicity, tissue-based
In short: (§4)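 Mouse cochlear cultures exposed for 48 h to compound, either alone or with 5 μM gentamicin. Controls received 0.5% DMSO, or 5 μM gentamicin + 0.5% DMSO. Hair cell survival counted in a 300 μm segment of the mid-basal region. Confocal imaging used to assess IHC and OHC stereociliary bundle morphology.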

[5] = Binding affinity to MET in CD-1 mouse cochlear outer hair cells measured at +96 mV membrane potential by patch clamp assay
In short: (§5)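 MET currents recorded from OHCs before and during extracellular superfusion of compound at 1, 3 and 10 μM, over membrane potentials from -164 to +96 mV. Currents normalized to the peak control current at +96 mV for each cell. Dose–response curves built at each membrane potential and fitted with eq 1 to give K_D and Hill coefficient.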

Staphylococcus aureus [6] = assay: Effect on gentamycin-induced antibacterial activity against Staphylococcus aureus at 2.2 uM incubated for 16 to 20 hrs by BacTiter-Glo assay; assay type: ADME, organism-based; settings: in vivo
[7] = Toxicity in 3 days post fertilized AB zebrafish larvae assessed as reduction in larvae survival at 30 uM incubated for 48 hrs; parameters: species or system Danio rerio; settings: in vivo
In short: (§6)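 Zebrafish larvae at 3 dpf treated with compound at 30 or 100 μM for 48 h in three trials. Larvae scored for survival and for circulation, then startled and assayed for movement.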

Danio rerio [8] = organism: Danio rerio; assay: Otoprotective activity against neomycin-induced neuromast hair cell death in 4 days post fertilized AB zebrafish larvae assessed as increase in hair cell survival incubated for 1 hr by inverted microscopic method; assay type: functional, organism-based
[9] = Cytotoxicity in CD-1 mouse cochlea assessed as disruption of hair bundle morphology in inner hair cell at 20 uM in presence of gentamicin after 48 hrs by confocal microscopic analysis; assay type: toxicity, tissue-based; in short: as §4
[10] = Cytotoxicity in CD-1 mouse cochlea assessed as induction of cell death in inner hair cell at >=30 uM in presence of gentamicin after 48 hrs by confocal microscopic analysis; assay type: toxicity, tissue-based; in short: as §4
Mus musculus [11] = organism: Mus musculus; assay: Inhibition of MET channel in CD-1 mouse outer hair bundles assessed as time constant of inward current decline at 3 uM at holding potential of […] by patch clamp assay
In short: (§7)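 MET channels opened by steps from a holding potential of -84 mV, with 1 or 3 μM compound superfused. Currents averaged from 10 repetitions. The current decline was fitted with single exponentials to give time constants, and drug entry rates into hair cells were calculated from these.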

[12] = Cytotoxicity in CD-1 mouse cochlea assessed as induction of cell death in inner hair cell at >=30 uM after 48 hrs by confocal microscopic analysis; assay type: toxicity, tissue-based; in short: as §4
[13] = Binding affinity to MET in CD-1 mouse cochlear outer hair cells measured at -164 mV membrane potential by patch clamp assay; in short: as §5
Mus musculus [14] = organism: Mus musculus; settings: CD-1, 1 to 10 uM
Mus musculus [15] = organism: Mus musculus; settings: CD-1, 10 uM
[16] = Cytotoxicity against CD-1 mouse cochlea assessed as induction of cell death in outer hair cell at >=30 uM after 48 hrs in presence of gentamicin by confocal microscopic analysis; assay type: toxicity, tissue-based; in short: as §4
[17] = Cytotoxicity in CD-1 mouse cochlea assessed as induction of cell death in outer hair cell at 10 to 20 uM after 48 hrs by confocal microscopic analysis; assay type: toxicity, tissue-based; in short: as §4
[18] = Cytotoxicity in CD-1 mouse cochlea assessed as induction of cell death in outer hair cell at >=30 uM after 48 hrs by confocal microscopic analysis; assay type: toxicity, tissue-based; in short: as §4
Mus musculus [19] = organism: Mus musculus; settings: CD-1, 10 uM; remark: listed apart in the source
[20] = Cytotoxicity in CD-1 mouse cochlea assessed as disruption of hair bundle morphology in outer hair cell at 20 uM after 48 hrs by confocal microscopic analysis; assay type: toxicity, tissue-based; in short: as §4
[21] = Toxicity in 3 days post fertilized AB zebrafish larvae assessed as effect on larval movement at 100 uM incubated for 48 hrs; parameters: species or system Danio rerio; settings: in vivo; in short: as §6
Staphylococcus aureus [22] = assay: Effect on gentamycin-induced antibacterial activity against Staphylococcus aureus at 11 uM incubated for 16 to 20 hrs by BacTiter-Glo assay; assay type: ADME, organism-based; settings: in vivo
[23] = Toxicity in 3 days post fertilized AB zebrafish larvae assessed as effect on blood circulation at 100 uM incubated for 48 hrs by inverted microscopic method; parameters: species or system Danio rerio; settings: in vivo; in short: as §6
Pseudomonas aeruginosa [24] = assay: Effect on gentamycin-induced antibacterial activity against Pseudomonas aeruginosa at 2.2 uM incubated for 16 to 20 hrs by BacTiter-Glo assay; assay type: ADME, organism-based; settings: in vivo
[25] = Toxicity in 3 days post fertilized AB zebrafish larvae assessed as effect on blood circulation at 30 uM incubated for 48 hrs by inverted microscopic method; parameters: species or system Danio rerio; settings: in vivo; in short: as §6
[26] = Binding affinity to MET in CD-1 mouse cochlear outer hair cells measured at +16 mV membrane potential by patch clamp assay; in short: as §5
[27] = Cytotoxicity in CD-1 mouse cochlea assessed as disruption of hair bundle morphology in outer hair cell at 20 uM in presence of gentamicin after 48 hrs by confocal microscopic analysis; assay type: toxicity, tissue-based; in short: as §4
Klebsiella pneumoniae [28] = assay: Effect on gentamycin-induced antibacterial activity against Klebsiella pneumoniae at 2.2 uM incubated for 16 to 20 hrs by BacTiter-Glo assay; assay type: ADME, organism-based; settings: in vivo
Pseudomonas aeruginosa [29] = assay: Effect on gentamycin-induced antibacterial activity against Pseudomonas aeruginosa at 11 uM incubated for 16 to 20 hrs by BacTiter-Glo assay; assay type: ADME, organism-based; settings: in vivo
[30] = Binding affinity to MET in CD-1 mouse cochlear outer hair cells measured at -84 mV membrane potential by patch clamp assay; in short: as §5
[31] = Cytotoxicity in CD-1 mouse cochlea assessed as induction of cell damage in inner hair cell at 20 uM after 48 hrs by confocal microscopic analysis; assay type: toxicity, tissue-based; in short: as §4
Mus musculus [32] = organism: Mus musculus; assay: Inhibition of MET channel in CD-1 mouse cochlea outer hair bundles assessed as time constant of inward current decline at 1 uM at holding potential of […] by patch clamp assay; in short: as §7
Mus musculus [33] = organism: Mus musculus; settings: CD-1, 10 uM; remark: listed apart in the source
Mus musculus [34] = organism: Mus musculus; assay: Inhibition of MET in CD-1 mouse cochlear outer hair cells assessed as reduction in MET currents at 1 to 10 uM measured at -164 mV membrane potential by patch clamp assay; in short: as §5
[35] = Cytotoxicity in CD-1 mouse cochlea assessed as disruption of hair bundle morphology in inner hair cell at 20 uM after 48 hrs by confocal microscopic analysis; assay type: toxicity, tissue-based; in short: as §4
[36] = Otoprotective activity against gentamicin-induced outer hair cell death in CD-1 mouse cochlea at 5 uM after 48 hrs by TRITC-phalloidin staining-based microscopic analysis relative to control; assay type: functional; in short: as §2
Mus musculus [37] = organism: Mus musculus; settings: CD-1, 1 to 10 uM; remark: listed apart in the source
[38] = as §1; assay type: functional; in short: as §2
[39] = Toxicity in 3 days post fertilized AB zebrafish larvae assessed as reduction in larvae survival at 100 uM incubated for 48 hrs; parameters: species or system Danio rerio; settings: in vivo; in short: as §6
Klebsiella pneumoniae [40] = assay: Effect on gentamycin-induced antibacterial activity against Klebsiella pneumoniae at 11 uM incubated for 16 to 20 hrs by BacTiter-Glo assay; assay type: ADME, organism-based; settings: in vivo
Mus musculus [41] = organism: Mus musculus; assay: Inhibition of MET channel in CD-1 mouse cochlea outer hair cells assessed as reduction in GTTR uptake at 100 uM preincubated for 5 mins followed by GTTR addition and measured after 24 mins by microscopic method
In short: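 Mouse cochlear cultures pre-incubated 5 min with 100 μM compound or 1% DMSO, then 0.2 μM gentamicin Texas Red (GTTR) added. GTTR fluorescence intensity measured in first-row OHCs, with 10 cells analysed from each of three separate experiments (N = 30).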

Danio rerio [42] = organism: Danio rerio; assay: Otoprotective activity against gentamicin-induced neuromast hair cell death in 4 days post fertilized AB zebrafish larvae assessed as increase in hair cell survival incubated for 6 hrs by inverted microscopic method; assay type: functional, organism-based
[43] = Binding affinity to MET in CD-1 mouse cochlea outer hair cells measured at -104 mV membrane potential by patch clamp assay
In short: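 MET currents recorded from outer hair cells of mouse cochlear cultures before and during extracellular superfusion of compound at 1, 3 and 10 μM. Membrane potentials stepped from -164 to +96 mV. Currents normalized to the peak control current at +96 mV for each cell. Dose–response curves at each potential fitted with eq 1 to give KD and Hill coefficient.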

Mus musculus [44] = organism: Mus musculus; assay: as §3; assay type: functional; in short: as §2
Mus musculus [45] = organism: Mus musculus; assay: Inhibition of MET in CD-1 mouse cochlea outer hair cells assessed as reduction in MET currents at 10 uM measured at -160 mV to +80 mV membrane potential by patch clamp assay
In short: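 OHC MET currents recorded before and during exposure to 10 μM compound. Fractional block taken as the current during exposure relative to the control current at each membrane potential.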

With `COc1ccccc1OCCNC(=O)COc1cccc2[nH]c3ccccc3c12` the Activity (Mus musculus [1]) was “inactive”.

In the case of `OC(CNCCc1ccccc1)Cn1c2ccccc2c2ccccc21` (stereo not drawn), the Activity [2] is reported as “Toxic” and the Activity (Mus musculus [1]) is reported as “inactive”.

In the case of `COc1ccccc1OCCNCCCCOc1cccc2[nH]c3ccccc3c12`, the Activity [2] is reported as “Toxic” and the Activity (Mus musculus [1]) is reported as “inactive”.

With `COc1ccccc1OCCNCC(O)COc1cccc2[nH]c3ccccc3c12` (stereo not drawn) [CARVEDILOL] the Activity [3] was 100%, the Activity [4] was “Toxic” and the Kd [5] was 1500 nM. For the same compound, the Activity (Staphylococcus aureus [6]) was “Non-Toxic”, the Activity [7] was “Non-Toxic” and the EC50 (Danio rerio [8]) was 2470 nM. The Activity [9] was “Toxic”, the Activity [10] was “Toxic” and the TIME (Mus musculus [11]) was 2.67e-06 h. For the same compound, the Activity [12] was “Toxic”, the Kd [13] was 6.3 µM and the inhibition (Mus musculus [14]) was “inactive”. For the same compound, the inhibition (Mus musculus [15]) was “Active”, the Activity [16] was “Toxic” and the Activity [17] was “Non-Toxic”. The Activity [18] was “Toxic”, the inhibition (Mus musculus [19]) was “Active” and the Activity [20] was “Toxic”. The Activity [21] was “Toxic”, the Activity (Staphylococcus aureus [22]) was “Non-Toxic” and the Activity [23] was “Toxic”. The Activity (Pseudomonas aeruginosa [24]) was “Non-Toxic”, the Activity [25] was “Non-Toxic” and the Kd [26] was 100 nM. The Activity [27] was “Toxic”, the Activity (Klebsiella pneumoniae [28]) was “Non-Toxic” and the Activity (Pseudomonas aeruginosa [29]) was “Non-Toxic”. For the same compound, the Kd [30] was 2000 nM, the Activity [31] was “Toxic” and the TIME (Mus musculus [32]) was 5e-06 h. For the same compound, the inhibition (Mus musculus [33]) was “Active”, the inhibition (Mus musculus [34]) was “inactive” and the Activity [35] was “Toxic”. The Activity [36] was 54%, the inhibition (Mus musculus [37]) was “Active” and the Activity [38] was 100%. The Activity [39] was “Toxic”, the Activity (Klebsiella pneumoniae [40]) was “Non-Toxic” and the inhibition (Mus musculus [41]) was “Active”. The EC50 (Danio rerio [42]) was 11 µM.

For `COc1ccc(CCN(C)CCCC(C#N)(c2ccc(OC)c(OC)c2)C(C)C)cc1OC` (stereo not drawn), the Activity (Mus musculus [1]) was “inactive”.

In the case of `OC(COc1cccc2[nH]c3ccccc3c12)CN1CCN(c2ccccc2)CC1` (stereo not drawn), the Activity (Mus musculus [1]) is reported as “inactive”.

With `COc1cc2c3cc1Oc1cc(ccc1O)C[C@@H]1c4c(cc(OC)c(O)c4Oc4ccc(cc4)C[C@@H]3N(C)CC2)CC[N+]1(C)C` [TUBOCURARINE] the Kd [43] was 2200 nM.

In the case of `COc1ccccc1OCCNCC(O)COc1ccc2c(c1)[nH]c1ccccc12` (stereo not drawn), the Activity [2] is reported as “Toxic” and the Activity (Mus musculus [1]) is reported as “inactive”.

For `COc1ccccc1N1CCN(CC(O)COc2cccc3ccccc23)CC1` (stereo not drawn), the Activity (Mus musculus [44]) was “inactive”, the Activity (Mus musculus [1]) was “Active” and the inhibition (Mus musculus [45]) was “inactive”.
